The results in this text go back to ChEMBL document CHEMBL1129373, “Synthesis and evaluation of pregnane derivatives as inhibitors of human testicular 17 alpha-hydroxylase/C17,20-lyase” (J Med Chem, 1996).

The target of one assay is T1, Steroid 17-alpha-hydroxylase/17,20 lyase (Homo sapiens, UniProt P05093).
T1 sequence (P05093 whole entry): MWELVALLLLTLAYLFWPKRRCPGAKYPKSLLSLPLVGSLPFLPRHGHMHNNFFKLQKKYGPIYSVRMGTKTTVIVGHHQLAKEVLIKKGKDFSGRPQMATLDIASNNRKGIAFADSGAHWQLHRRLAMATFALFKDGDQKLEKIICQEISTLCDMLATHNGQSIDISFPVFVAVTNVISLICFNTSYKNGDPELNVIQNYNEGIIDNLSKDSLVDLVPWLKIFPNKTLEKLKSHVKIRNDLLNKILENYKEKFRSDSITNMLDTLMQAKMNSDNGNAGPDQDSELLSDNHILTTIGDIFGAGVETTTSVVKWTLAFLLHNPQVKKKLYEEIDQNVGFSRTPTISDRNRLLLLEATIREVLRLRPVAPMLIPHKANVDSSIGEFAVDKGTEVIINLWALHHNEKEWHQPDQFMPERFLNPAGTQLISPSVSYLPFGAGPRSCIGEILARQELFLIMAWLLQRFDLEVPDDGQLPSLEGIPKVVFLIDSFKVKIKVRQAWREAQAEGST
The assay is described as follows: Inhibition of human testicular steroid 17-alpha-hydroxylase.
Conditions: not given; call rule not given here
Summed up:
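Human testicular microsomes (from orchidectomy testes, stored −70 °C, diluted in 0.1 M phosphate buffer; ca. 90 μg protein) incubated with [7-³H]pregnenolone (400 nM), NADPH-generating system and four to five inhibitor concentrations, pH 7.4, under oxygen, 5 min, 34 °C. Reverse-phase HPLC with radioactivity counting; hydroxylase activity from conversion to 17α-hydroxypregnenolone plus DHEA. IC50 by nonlinear regression; duplicates, repeated at least once.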
Take `C/C(=N\N(C)C)C1CCC2C3CC=C4C[C@@H](O)CC[C@]4(C)C3CC[C@]12C` (stereo partly specified): the IC50 entry was “No inhibition”. On the same count and under the same terms, the same measure for `C#C[C@]1(O)CCC2C3CCC4=CC(=O)CC[C@]4(C)C3CC[C@@]21C` (stereo partly specified): “No inhibition”.

Still in this assay, the particulars now being: read-out: IC50.
As for `C[C@@H](O)C1CCC2C3CCC4=CC(=O)CC[C@]4(C)C3CC[C@@]21C` (stereo partly specified), the IC50 came out at 490 nM.

Regarding `C[C@H](N)[C@H]1CC[C@H]2[C@@H]3CC=C4C[C@@H](O)CC[C@]4(C)[C@H]3CC[C@]12C`, the IC50 stood at 89800 nM. For `CC(=O)C1=CCC2C3CCC4=CC(=O)CC[C@]4(C)C3CC[C@]12C` (stereo partly specified), the IC50 is 1770 nM. Same read-out and setting: the same measure for `CC(O)C1CCC2C3CC=C4C[C@@H](O)CC[C@]4(C)C3CC[C@]12C` (stereo partly specified): 720 nM; for `C=CC1CCC2C3CC=C4C[C@@H](O)CC[C@]4(C)C3CC[C@]12C` (stereo partly specified): 2880 nM. For the compound `C[C@]12CC[C@H](O)CC1=CCC1C2CC[C@]2(C)/C(=N/O)CCC12` (stereo partly specified), the IC50 was determined as 13500 nM. For `C#CC1CCC2C3CC=C4C[C@@H](O)CC[C@]4(C)C3CC[C@]12C` (stereo partly specified), the 50% inhibitory concentration (IC50) came to 3560 nM. Same read-out and setting: the figure for `CC(=O)C1=CCC2C3CC=C4C[C@@H](O)CC[C@]4(C)C3CC[C@]12C` (stereo partly specified) is 510 nM; for `C[C@@H](/C=N/O)[C@H]1CC[C@H]2[C@@H]3CCC4=CC(=O)CC[C@]4(C)[C@H]3CC[C@]12C` it is 5980 nM; for `C[C@@H](C=O)C1CCC2C3CCC4=CC(=O)CC[C@]4(C)C3CC[C@@]21C` (stereo partly specified) it is 230 nM. Regarding `C[C@@H](N)[C@H]1CC[C@H]2[C@@H]3CC=C4C[C@@H](O)CC[C@]4(C)[C@H]3CC[C@]12C`, the half-maximal inhibitory concentration (IC50) was determined as 9800 nM.

Regarding `C/C(=N\N)[C@H]1CC[C@H]2[C@@H]3CC=C4C[C@@H](O)CC[C@]4(C)[C@H]3CC[C@]12C`, the half-maximal inhibitory concentration (IC50) came out at 9980 nM.

In the case of `C/C(=N/O)C1CCC2C3CC=C4C[C@@H](O)CC[C@]4(C)C3CC[C@]12C` (stereo partly specified), the IC50 stood at 530 nM.

As for `C[C@]12CCC3C(CC=C4C[C@@H](O)CC[C@@]43C)C1CCC2[C@]1(C)CO1` (stereo partly specified), the IC50 worked out at 730 nM. Still for that read-out and setting: the figure for `C/C(=N/O)C1=CCC2C3CC=C4C[C@@H](O)CC[C@]4(C)C3CC[C@]12C` (stereo partly specified) is 16 nM. In the case of `C[C@]12CC[C@H](O)CC1=CCC1C2CC[C@]2(C)/C(=N/N)CCC12` (stereo partly specified), the IC50 came to 6480 nM.

Take `C[C@@H](O)[C@H]1CC[C@H]2[C@@H]3CCC4=CC(=O)CC[C@]4(C)[C@H]3CC[C@]12C`: the IC50 is 2840 nM. For `C[C@@H](O)C1CCC2C3CC=C4C[C@@H](O)CC[C@]4(C)C3CC[C@@]21C` (stereo partly specified), the IC50 was found to be 180 nM. On the same count and under the same terms, the same measure for `CN(C=O)C1CCC2C3CCC4=CC(=O)CC[C@]4(C)C3CC[C@@]21C` (stereo partly specified): 800 nM.

Turning to `C/C(=N\N(C)C)C1=CCC2C3CC=C4C[C@@H](O)CC[C@]4(C)C3CC[C@]12C` (stereo partly specified), the concentration for half-maximal inhibition (IC50) was found to be 43700 nM.

For `C/C(C#N)=C1/CCC2C3CCC4=CC(=O)CC[C@]4(C)C3CC[C@]12C` (stereo partly specified), the half-maximal inhibitory concentration (IC50) was 1220 nM.

For `C[C@@H](C#N)C1CCC2C3CCC4=CC(=O)CC[C@]4(C)C3CC[C@@]21C` (stereo partly specified), the IC50 is 1100 nM.

For the next assay, the target named is T1, Steroid 17-alpha-hydroxylase/17,20 lyase. The assay is described as follows: Inhibition of human testicular C17,20-lyase, cytochrome P450 17A1; No inhibition.
Conditions: not given
For `C/C(=N\N(C)C)C1CCC2C3CC=C4C[C@@H](O)CC[C@]4(C)C3CC[C@]12C` (stereo partly specified), the concentration for half-maximal inhibition (IC50) result is “Not Active”. On the same count and under the same terms, the entry for `C#C[C@]1(O)CCC2C3CCC4=CC(=O)CC[C@]4(C)C3CC[C@@]21C` (stereo partly specified) is “Not Active”.

What is called IC50 is the midpoint of a concentration-inhibition curve.
